Results reported in ChEMBL document CHEMBL6115033, “Discovery of a Pyrazolopyridinone-Based MYC Inhibitor That Selectively Engages Intracellular c-MYC and Disrupts MYC-MAX Heterodimerization” (J Med Chem, 2025).
Calls of active or inactive are those of the source. The rule behind the calls is not given here.

Legend:
[1] = Antiproliferative activity against tetracycline-treated human P493-6 cells expressing MYC assessed as inhibition of cell proliferation incubated for 96 hrs by cell titer glo assay; format: functional, cell-based; details: P493-6, 96 h
In short: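 P493-6 cells (3000/well, RPMI) were seeded overnight at 37 °C, then given compounds at final 0.14–100 µM for 96 h. MYC-off cells were pretreated with 0.1 µg/mL tetracycline for 72 h. Read-out was CellTiter-Glo luminescence after equilibration to room temperature. IC50 was determined in high-MYC and MYC-off cells.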

MDA-MB-468 [2] = assay: Downregulation of SKP2 mRNA expression in human MDA-MB-468 cells at 25 uM incubated for 12 hrs by qRT-PCR analysis; format: functional, cell-based
In short: (§1)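 Cells (500,000/well) were cultured with or without 25 µM for the indicated time. Total RNA was extracted with TRIzol and reverse-transcribed. qPCR used SYBR green with target-gene primers, reported as ΔΔCT.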

MDA-MB-468 [3] = assay: Downregulation of CCNA2 mRNA expression in human MDA-MB-468 cells at 25 uM incubated at 48 hrs by qRT-PCR analysis; format: functional, cell-based; in short: as §1
MDA-MB-468 [4] = assay: Downregulation of CDK2 mRNA expression in human MDA-MB-468 cells at 25 uM incubated at 48 hrs by qRT-PCR analysis; format: functional, cell-based; in short: as §1
MDA-MB-468 [5] = assay: Downregulation of MYC level in human MDA-MB-468 cells at 50 uM incubated for 24 hrs in presence of MG132 by Western blot analysis; format: functional, cell-based; details: in the assay text read “Stabilization of MYC protein level” for “Downregulation of MYC level”
In short: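 MDA-MB-468 cells were pretreated with 30 µM MG132 for 1 h, then exposed to graded concentrations or DMSO for 24 h. MYC was read by western blot.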

[6] = biological target: c-Myc/c-Max (Homo sapiens) (UniProt P01106+P61244); assay: Disruption of MYC-MAX interaction in human P493-6 cells at 25 uM incubated for 3 to 12 hrs by Western blot analysis; format: cell-based; details: time 3-12 hrs
In short: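 Cells were given 25 µM or DMSO for 0, 3, 5 and 12 h. Cytoplasmic and nuclear lysate fractions were pooled. 2 mg protein was immunoprecipitated with MYC antibody overnight, then protein A/G beads for 4 h at 4 °C. Bound MAX was detected by western blot and quantified relative to MYC; MAX input was also measured.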

[7] = Induction of apoptosis in human P493-6 cells assessed as necrotic cells at 25 uM incubated for 24 hrs by Annexin V/PI staining based flow cytometry analysis (reference value: 0.11 %); format: functional
P493-6 [8] = assay: Antiproliferative activity against human P493-6 cells expressing MYC assessed as inhibition of cell proliferation at 25 uM incubated for 96 hrs by cell titer glo assay; format: functional, cell-based
In short: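 P493-6 cells, either untreated (high MYC) or MYC-off after 0.1 µg/mL tetracycline for 72 h, were exposed to 25 µM for 96 h. Read-out was % survival by CellTiter-Glo luminescence. Mean ± SD, n = 6, unpaired t-test.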

MDA-MB-468 [9] = assay: Induction of apoptosis in human MDA-MB-468 cells cultured as 3D spheroids assessed as inhibition of cell growth incubated for 5 days; format: functional, cell-based; details: time 5.0 day
In short: (§2)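 Cells plated at 4000 per well in low-attachment 24-well plates and grown in Mammocult medium for 48 h to form mammospheres. Spheres then exposed to 25 uM compound for 5 days, with untreated control wells. Read-out was imaging of the mammospheres formed.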

MCF7 = assay: Induction of apoptosis in human MCF7 cells cultured as 3D spheroids assessed as inhibition of cell growth incubated for 5 days; format: functional, cell-based; details: time 5.0 day; in short: as §2
P493-6 [10] = assay: Downregulation of CDK2 mRNA expression in human P493-6 cells at 25 uM incubated for 12 hrs by qRT-PCR analysis; format: functional, cell-based; in short: as §1
MDA-MB-468 [11] = assay: Downregulation of E2F1 mRNA expression in human MDA-MB-468 cells at 25 uM incubated at 48 hrs by qRT-PCR analysis; format: functional, cell-based; in short: as §1
P493-6 [12] = assay: Downregulation of SKP2 mRNA expression in human P493-6 cells at 25 uM incubated for 12 hrs by qRT-PCR analysis; format: functional, cell-based
In short: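 P493-6 cells seeded at 500,000 per well and cultured with or without 25 uM compound for the indicated time. Total RNA extracted with TRIzol. Reverse transcription at 25 °C for 10 min, 37 °C for 120 min, then 85 °C for 5 min. SYBR green qPCR used primers for MYC target genes. Relative mRNA expressed as ΔΔCT.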

Sequence of c-Myc/c-Max (Homo sapiens) (P01106 whole entry): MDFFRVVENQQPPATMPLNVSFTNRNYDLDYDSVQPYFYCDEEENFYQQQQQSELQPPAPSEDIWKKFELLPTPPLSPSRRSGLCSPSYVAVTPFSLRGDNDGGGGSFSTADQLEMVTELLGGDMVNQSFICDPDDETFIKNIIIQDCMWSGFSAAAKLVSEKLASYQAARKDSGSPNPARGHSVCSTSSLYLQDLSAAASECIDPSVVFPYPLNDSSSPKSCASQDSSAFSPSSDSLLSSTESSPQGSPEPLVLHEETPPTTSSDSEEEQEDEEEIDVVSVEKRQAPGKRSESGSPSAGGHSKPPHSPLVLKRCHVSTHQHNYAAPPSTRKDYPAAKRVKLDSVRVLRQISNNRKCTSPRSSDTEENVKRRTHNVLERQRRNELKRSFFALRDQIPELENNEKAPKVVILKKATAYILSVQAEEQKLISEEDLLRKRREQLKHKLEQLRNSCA
Sequence of c-Myc/c-Max (Homo sapiens) (P61244 2-160 partner limits assumed): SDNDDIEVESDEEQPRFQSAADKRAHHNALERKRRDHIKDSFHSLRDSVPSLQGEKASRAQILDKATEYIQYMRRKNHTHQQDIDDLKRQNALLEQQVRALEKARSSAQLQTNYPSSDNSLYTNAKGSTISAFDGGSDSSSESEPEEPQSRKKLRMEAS

N#Cc1cc2c(-c3ccc(Cl)cc3)nn(-c3ccccc3)c2[nH]c1=O
IC50 [1]: 58.9 µM | Activity (MDA-MB-468 [2]): Active | Activity (MDA-MB-468 [3]): Active | Activity (MDA-MB-468 [4]): Active | Activity (MDA-MB-468 [5]): Active | Activity [6]: Active | Activity [7]: 0.095% | Activity (P493-6 [8]): Active | Activity (MDA-MB-468 [9]): Active | Activity (MCF7): Active | Activity (P493-6 [10]): Active | Activity (MDA-MB-468 [11]): Active | Activity (P493-6 [12]): Active
